Here are results for 37 variants from the RNAGym collection of RNA variant scans (doi:10.1126/science.aae0568).

Variants at the floor of the assay were thinned out.

First the molecules themselves.
B1: tRNA (parent)
chain: GUUCCGUUGGCGUAAUGGUAACGCGUCUCCCUCCUAAGGAGAAGACUGCGGGUUCGAGUCCCGUACGGAACG

Variants of B1 are the subject of the data set. In words: yeast fitness relative to wild type (ratio to wild type); higher = fitter; tRNA-Arg(CCU), competitive growth, 37 C, YPD. A digest of the protocol: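 A pool of Saccharomyces cerevisiae strains, each with a tRNA-Arg(CCU) gene variant at the native genomic locus, was competed in YPD at 37°C for 24 hours across six parallel replicates. The variants had been chemically synthesised at a 3% per-site mutation rate over 69 sites, and gene amplicons before and after competition were read by 100-nucleotide paired-end sequencing. Darwinian fitness relative to wild type rested on changes in genotype frequencies. Genotypes required ≥ 100 starting reads, and estimates < 0.5 were set to 0.5.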
For the variant GUUCCGUCGGCCUAAUGGUAACGCGUCUCCCUCCUAAGGAGAAGACUGCGGGUUCGAGUCCCCUACGGAACG [U8C G12C G63C], the yeast fitness is 0.577.
The result for GUUCCGUUGGCGUGAUGGUAACGCGUCUCCAUCCUAAGGAGAAGAUUGCGGGUUCCAGUCCCGUACGGUACG [A14G C31A C46U G56C A69U] reads at most 0.5; that for GUUCCGUUGGCGUAAUGGUAACUCGUCUCCCUCCUAAGGAGACGACUGCGGGUUCGAGUCCCGUACGGAACG [G23U A43C], 0.605.
For GUCCCGUUGGCGUAAUGGUAACGCGUCUCCUUCCUAAGGAGAAGACUGCGGGUUCGAGUCCGGUACGGAACG [U3C C31U C62G] the value was 0.665; for GUUCCGUUGGCGUAAUGGUAACACGUCUACCUCCUAAGGAGAAGACUGCGGGUUCGAGUCCCGUACGAAACG [G23A C29A G68A], at most 0.5.
For GUACCGUUGGCGUACCGGUAACGCGUCUCCCUCCUAAGGAGAAGACUGCGGGUUCGAGUCCCGUAUGGAACG [U3A A15C U16C C66U] the value was at most 0.5; for GUUCCGUUGGUGUAAUGGUAACGCGUCUCCCUCCUAAGGUGAAGACUGCGGGUUCGAGUCCCGUAGGGAACG [C11U A40U C66G], at most 0.5; for GUUCCGUUGGUGUAAUGGUACCGCGUCUCCCUCCUAAGGAGAAGACUGCGGGUUCGAGUCCCGUACGGAGCG [C11U A21C A70G], at most 0.5.
With GUUCCGUUGGCGUAAUGGUAACGCGACUCCCCCCUAAGGAGAAGACUGCGGGUUCGCGUCCUGUACGGAACG [U26A U32C A57C C62U], the yeast fitness was at most 0.5.
The result for GUUCCGUUGGCGUAAUGGUAACGCGUCUCCCUCCUAAGGAGAAGACUACGGGUUCGAGUCGCGUCCGGAACG [G48A C61G A65C] reads at most 0.5.
For GGUCCGUUGGCGUAAUGGUAACGCGUCUCCCUCCCAAGGAGAAGACUGCGGGUUCGAGUCCCGUACGGAACG [U2G U35C] the value was 0.72; for GUUCUGUUGACGUAAUGGUAAUGCGUCUCCCUCCUAAGGGGAAGACUGCGGGUUCCAGUCCCGUAAGGAACG [C5U G10A C22U A40G G56C C66A], at most 0.5; for GUUCUGUUGGCGUACUGGUAACGCGUUUUCCUCCUAAGGAGAAGACUGCGGGUUCGCGUCCCGUACGGAACG [C5U A15C C27U C29U A57C], at most 0.5.
The result for GUUCCGAUGACGUAAUGGUAACGCGUCUCACUCCUAAGGAGACGACUGCGGGUUCGAGUCCCGUACGGAACG [U7A G10A C30A A43C] reads at most 0.5.
As to GUUCCGUUGGCGUAAUGGUAACACGUCUCCCUCCUAAGGAGAAGACUGCGGGUUCAAGUCCCGUACGGAACG [G23A G56A], the yeast fitness was 0.924.
For GUUCCGUUGGCGUAAUGGUAACGCGUGUCCGUCCUAAGGAGAAGACUGCGGGUUCGAGUCCCGUACGGUACG [C27G C31G A69U] the value was at most 0.5; for GUUCCAUUGGCGUAAUGGAGACACGUCUCCCUCCUAAGGAGAAGACUGCGGGUUCGAGUCCCGUACGGAACG [G6A U19A A20G G23A], at most 0.5.
For GUUACGUUGGCGUAAUGGUAACGCGUCUGCCUCCUAAGGAGAAGACUGCGGGUUCGAGUCCCGUACGCAACG [C4A C29G G68C] the value was at most 0.5.
The result for GUUCGGUUGGUGUAAUGGUAACGCGUCUCCCUCCUACGGAGAAGACUGUGGGUUCGAGUACCGUACGGAACG [C5G C11U A37C C49U C60A] reads 0.557; that for GUUCUGUUGGAGUAAUGGUACCGCGUGUCCCUCCUAAGGAGAAGACUGCGGGUUCGAGUCCCGUACGCAACG [C5U C11A A21C C27G G68C], at most 0.5; that for GUUCCGUUGGGAUAAUGGCAACGCGUCUCCCUCCUAAGGAGAAGACUGCGGGUUCGAGUCCCGUACGGAACG [C11G G12A U19C], at most 0.5.
With GUUCGGUUGGCGUAAUGGUAACGCGUCUCCCCCCUAACGAGAAGACUGCGGGUUCGAGUCCCGUACGGAACG [C5G U32C G38C], the yeast fitness came to 0.534.
As for GUUCCGUUGGCAUAAUGGUAACGCGUCUCCCUCCUAAGGAGAACACUGCGGGUUCGAGUCCCGUACGGAACG [G12A G44C], the yeast fitness stood at 0.727.
The result for GUUGCGUUGGCGUAAUGGUAACGCGUCUCCCUCCUAAGGAGAAGACUGCGGCUUCGCGUCCCCUACGGAACG [C4G G52C A57C G63C] reads at most 0.5; that for GUUGCGUUGGCGUAAUGGUAAGGCGUCUCCCUCCUAAGGAGAAGACUGCGGGUUCGAGUCCCGUACGGAACG [C4G C22G], 0.787.
Consider GUUCCGUUGGCGUAAUGGUCACGCAUCCCCCUCCUAAGGAGAAAACUGCGGGUUCGAGUCCCGUACGGAACG [A20C G25A U28C G44A], for which the yeast fitness was 0.553.
Turning to GUUCCGUUGGCGUAAAGGUAACGCGUCUCCCUCCUAUGGAGAAGACUGCGGGUUCGAGUCCGGUACGGAACG [U16A A37U C62G], the yeast fitness was at most 0.5.
On to GUUCCGUUGGUGUAAUGGUAACGCGUCUCCCUCCUAAGGAGAAGACUGCGGGUACGAGUCCUGUACGGAACG [C11U U54A C62U], for which the yeast fitness was at most 0.5.
The result for GUUCCGUUGGCGUGAUGGUAAUGCGUCUCCCUCCUAAGGAGAAGAGUGCGGGUUCGAGUGCCGUACGGAACG [A14G C22U C46G C60G] reads at most 0.5.
In the case of GUUCCGUAGGCGUAAUGGUAACGCGUCUCCGUCCUAAGGAGAAGACUGCGGGUUCGAGUCCCGUUCGGAACG [U8A C31G A65U], the yeast fitness is at most 0.5.
As to GUUCCGUUGGUGUCAUGGUAACGCGUGUCCCUCCUAAGGAGAAGAGUGCGGGUUCGAGUCCCGUGCGGAACG [C11U A14C C27G C46G A65G], the yeast fitness amounted to 0.52.
In the case of GUUCCGUUGGCGUAAUGGUAACGCGUAUCCCUCCUACGGAGAGGACUGCGGGUUGGAGUCCCGUACGGAACG [C27A A37C A43G C55G], the yeast fitness is at most 0.5.
The result for GUUUCGUUGGCGUACUGGUAACGCGUCUCCCUCCUAAGGAGAAGACUGCGCGUUCGAGUCCCGUACGGAACG [C4U A15C G51C] reads at most 0.5.
The result for GUUCCGUUGGGGUAAAGGUAACGCGUCUCCCUCCUAAGGAGAAGACUGCGGGUUCGAGUCCCGUACGGAACG [C11G U16A] reads 0.666; that for GCUCCGUUGGCGUAAUGGUAACGCGUCUCUCUCCUACCGAGAAGACUGCGGGUACGAGUCCCGUACGGAACG [U2C C30U A37C G38C U54A], at most 0.5; that for GUUCCGUUGGCGUAAUGGUAUCGCGUCUCCCUCCUAAGGAGAAGACUACGGGUUCGUGUCCCGUACGGAACG [A21U G48A A57U], 0.714.
The result for GUUCCGUUGGCGAAAUGGUCAGGCGUCUCCCUCCUAAGGAGAAGACUGCGGGUUCGAGUCCCGUACGGAACG [U13A A20C C22G] reads at most 0.5.
